Assay results: ChEMBL document CHEMBL1143331, “The synthesis and structure-activity relationship of substituted N-phenyl anthranilic acid analogs as amyloid aggregation inhibitors” (Bioorg Med Chem Lett, 2009)
Activity calls are given as the source filed them. No cut-off for these calls is given here.

system: Mus musculus; assay: Reduction in senile plaque load in Tg2576 mouse overexpressing human betaAPP695SWE at 200 mg/kg/day, po administered with chow for 7 months; assay type: functional; design: scale not given: the % may be the effect or the level left

In the case of `O=C(O)c1ccccc1Nc1ccc(CCc2ccc(Cl)c(Cl)c2)cc1`, the Activity is reported as 44%.

system: not listed separately; assay: Inhibition of amyloid beta (1 to 40) aggregation by beta amyloid self seeding radioassay
How it was run: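 Aβ(1-40) at 30 μM unlabeled, plus a tracer amount of 125I-Aβ(1-40), incubated with compound in 50 mM NaPi, 150 mM NaCl, 1 M urea, 0.02% w/v NaN3, pH 7.5. Radiolabeled fibrils retained on a 0.2 µm filter were measured. Eight compound concentrations were tested, and IC50 was taken by logit transformation of the titration curves. Values are the average of two separate experiments.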

Point of comparison: `O=C(O)c1cc(F)ccc1Nc1ccc(CCCc2ccc(Cl)c(Cl)c2)cc1`, IC50 86 µM. Against it:
- O=C(O)c1ccccc1Nc1ccc(CCc2cccc(F)c2)cc1 — higher, > 100 µM
- O=C(O)c1cc([N+](=O)[O-])ccc1Nc1ccc(CCCc2ccc(Cl)c(Cl)c2)cc1 — higher, > 100 µM
- O=C(O)c1ccccc1Nc1ccc(CCN2CCC3CCCCC3C2)cc1 (stereo not drawn) — higher, > 100 µM
- O=C(O)c1ccccc1Nc1ccc(CCCc2ccc(Cl)c(Cl)c2)cc1 — 3.4-fold lower, 25 µM
- O=C(O)c1ccc(Nc2ccc(CCc3ccc(Cl)c(Cl)c3)cc2)cc1 — higher, > 100 µM
- O=C(O)c1ccccc1Nc1ccc(CCCc2ccc(Cl)cc2)cc1 — 29-fold lower, 3 µM
- O=C(O)c1cc([N+](=O)[O-])ccc1Nc1ccc(CCc2ccc(F)c(C(F)(F)F)c2)cc1 — 29-fold lower, 3 µM
- O=C(O)c1cc([N+](=O)[O-])ccc1Nc1ccc(CCc2ccc(Cl)cc2Cl)cc1 — 5.1-fold lower, 17 µM
- O=C(O)c1ccccc1Nc1ccc(CCc2ccccc2)cc1 — within 1.5-fold, 60 µM
- Cc1ccc(CCCc2ccc(Nc3ncccc3C(=O)O)cc2)cc1C — 6.1-fold lower, 14 µM
- O=C(O)c1ccccc1Nc1ccc(CCCc2ccc(F)c(F)c2)cc1 — 11-fold lower, 8 µM
- O=C(O)c1ccccc1Nc1ccc(CCc2ccc(F)c(F)c2)cc1 — higher, > 100 µM
- O=C(O)c1cc([N+](=O)[O-])ccc1Nc1ccc(CCc2cccc(Cl)c2)cc1 — 2.6-fold lower, 33 µM
- O=C(O)c1ccccc1Nc1ccc(CCCc2ccccc2Cl)cc1 — 14-fold lower, 6 µM
- Cc1ccc(CCCc2ccc(Nc3ccccc3C(=O)O)cc2)cc1 — 9.6-fold lower, 9 µM
- Cc1ccc(CCCc2ccc(Nc3ccc([N+](=O)[O-])cc3C(=O)O)cc2)cc1C — 6.1-fold lower, 14 µM
- O=C(O)c1cc([N+](=O)[O-])ccc1Nc1ccc(CCc2ccccc2Cl)cc1 — 29-fold lower, 3 µM
- Cc1ccc(Nc2ccc(CCc3ccc(Cl)c(Cl)c3)cc2)c(C(=O)O)c1 — higher, > 100 µM
- Cc1ccc(CCCc2ccc(Nc3ccccc3C(=O)O)cc2)cc1C — 14-fold lower, 6 µM
- O=C(O)c1cccc(C(F)(F)F)c1Nc1ccc(CCc2ccc(Cl)c(Cl)c2)cc1 — higher, > 100 µM
- O=C(O)c1ccccc1Nc1ccc(CCc2ccccc2Cl)cc1 — higher, > 100 µM
- O=C(O)c1ccccc1Nc1ccc(CCc2ccc(F)c(C(F)(F)F)c2)cc1 — higher, > 100 µM
- O=C(O)c1cc([N+](=O)[O-])ccc1Nc1ccc(CCc2ccc(Cl)cc2)cc1 — 5.7-fold lower, 15 µM
- O=C(O)c1cc(Nc2ccc(CCc3ccc(Cl)c(Cl)c3)cc2)ccc1F — higher, > 100 µM
- O=C(O)c1cccnc1Nc1ccc(CCc2ccc(Cl)c(Cl)c2)cc1 — 12-fold lower, 7 µM
- O=C(O)c1cccc(Nc2ccc(CCc3ccc(Cl)c(Cl)c3)cc2)c1 — higher, > 100 µM
- O=C(O)c1ccccc1Nc1ccc(CCCc2cccc(Cl)c2)cc1 — 22-fold lower, 4 µM
- COC(=O)c1ccc(Nc2ccc(CCc3ccc(Cl)c(Cl)c3)cc2)cc1 — higher, > 100 µM
- Cc1ccc(Nc2ccc(CCCc3ccc(Cl)c(Cl)c3)cc2)c(C(=O)O)c1 — higher, > 100 µM
- O=C(O)c1ccccc1Nc1ccc(CCc2ccc(Cl)c(Cl)c2)cc1 — higher, > 100 µM

system: Mus musculus; assay: Reduction in mean senile plaque area in Tg2576 mouse overexpressing human betaAPP695SWE at 200 mg/kg/day, po administered with chow; assay type: functional; design: scale not given: the % may be the effect or the level left

For `O=C(O)c1ccccc1Nc1ccc(CCc2ccc(Cl)c(Cl)c2)cc1`, the Activity was 2.1%.

system: Mus musculus; assay: Reduction in senile plaque load in Tg2576 mouse overexpressing human betaAPP695SWE at 60 mg/kg/day, po administered with chow for 3 months; assay type: functional; design: scale not given: the % may be the effect or the level left

Work on `O=C(O)c1ccccc1Nc1ccc(CCCc2ccc(Cl)c(Cl)c2)cc1` yielded an Activity of 45%.

system: Mus musculus; assay: Reduction in senile plaque load in Tg2576 mouse overexpressing human betaAPP695SWE at 60 mg/kg/day, po administered with chow for 7 months; assay type: functional; design: scale not given: the % may be the effect or the level left

Compound `O=C(O)c1ccccc1Nc1ccc(CCCc2ccc(Cl)c(Cl)c2)cc1` has an Activity of 47%.

system: Mus musculus; assay: Reduction in mean senile plaque area in Tg2576 mouse overexpressing human betaAPP695SWE at 60 mg/kg/day, po administered with chow; assay type: functional; design: scale not given: the % may be the effect or the level left

With `O=C(O)c1ccccc1Nc1ccc(CCCc2ccc(Cl)c(Cl)c2)cc1` the Activity was 2.6%.

system: not listed separately; assay: Inhibition of amyloid beta (1 to 40) aggregation by beta amyloid self seeding thioflavin T assay
How it was run: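 Compound was incubated with 30 μM Aβ(1-40) in 50 mM NaPi, 150 mM NaCl, 1 M urea, 0.02% w/v NaN3, pH 7.5. Thioflavin T at 5 µM was added after fibril formation, and fluorescence was read as β-sheet fibril content. IC50 came from eight concentrations by logit transformation of the titration curves. Values are the mean of two separate experiments.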

Point of comparison: `O=C(O)c1cc([N+](=O)[O-])ccc1Nc1ccc(CCc2cccc(Cl)c2)cc1`, IC50 0.3 µM. Against it:
- O=C(O)c1ccccc1Nc1ccc(CCc2cccc(F)c2)cc1 — 230-fold higher, 70 µM
- O=C(O)c1cc([N+](=O)[O-])ccc1Nc1ccc(CCCc2ccc(Cl)c(Cl)c2)cc1 — 3.3-fold higher, 1 µM
- O=C(O)c1ccccc1Nc1ccc(CCN2CCC3CCCCC3C2)cc1 (stereo not drawn) — 3.3-fold higher, 1 µM
- O=C(O)c1cc(F)ccc1Nc1ccc(CCCc2ccc(Cl)c(Cl)c2)cc1 — 3.3-fold higher, 1 µM
- O=C(O)c1ccccc1Nc1ccc(CCCc2ccc(Cl)c(Cl)c2)cc1 — 3.3-fold higher, 1 µM
- O=C(O)c1ccc(Nc2ccc(CCc3ccc(Cl)c(Cl)c3)cc2)cc1 — 33-fold higher, 10 µM
- O=C(O)c1ccccc1Nc1ccc(CCCc2ccc(Cl)cc2)cc1 — 6.7-fold higher, 2 µM
- O=C(O)c1cc([N+](=O)[O-])ccc1Nc1ccc(CCc2ccc(F)c(C(F)(F)F)c2)cc1 — 2.7-fold higher, 0.8 µM
- O=C(O)c1cc([N+](=O)[O-])ccc1Nc1ccc(CCc2ccc(Cl)cc2Cl)cc1 — 13-fold higher, 4 µM
- O=C(O)c1ccccc1Nc1ccc(CCc2ccccc2)cc1 — 33-fold higher, 10 µM
- Cc1ccc(CCCc2ccc(Nc3ncccc3C(=O)O)cc2)cc1C — 30-fold higher, 9 µM
- O=C(O)c1ccccc1Nc1ccc(CCCc2ccc(F)c(F)c2)cc1 — 17-fold higher, 5 µM
- O=C(O)c1ccccc1Nc1ccc(CCc2ccc(F)c(F)c2)cc1 — 6.7-fold higher, 2 µM
- O=C(O)c1ccccc1Nc1ccc(CCCc2ccccc2Cl)cc1 — 6.7-fold higher, 2 µM
- Cc1ccc(CCCc2ccc(Nc3ccccc3C(=O)O)cc2)cc1 — 3.3-fold higher, 1 µM
- Cc1ccc(CCCc2ccc(Nc3ccc([N+](=O)[O-])cc3C(=O)O)cc2)cc1C — 20-fold higher, 6 µM
- O=C(O)c1cc([N+](=O)[O-])ccc1Nc1ccc(CCc2ccccc2Cl)cc1 — 1.7-fold higher, 0.5 µM
- Cc1ccc(Nc2ccc(CCc3ccc(Cl)c(Cl)c3)cc2)c(C(=O)O)c1 — 6.7-fold higher, 2 µM
- Cc1ccc(CCCc2ccc(Nc3ccccc3C(=O)O)cc2)cc1C — 10-fold higher, 3 µM
- O=C(O)c1cccc(C(F)(F)F)c1Nc1ccc(CCc2ccc(Cl)c(Cl)c2)cc1 — 100-fold higher, 30 µM
- O=C(O)c1ccccc1Nc1ccc(CCc2ccccc2Cl)cc1 — 17-fold higher, 5 µM
- O=C(O)c1ccccc1Nc1ccc(CCc2ccc(F)c(C(F)(F)F)c2)cc1 — 6.7-fold higher, 2 µM
- O=C(O)c1cc([N+](=O)[O-])ccc1Nc1ccc(CCc2ccc(Cl)cc2)cc1 — within 1.5-fold, 0.4 µM
- O=C(O)c1cc(Nc2ccc(CCc3ccc(Cl)c(Cl)c3)cc2)ccc1F — 10-fold higher, 3 µM
- O=C(O)c1cccnc1Nc1ccc(CCc2ccc(Cl)c(Cl)c2)cc1 — 6.7-fold higher, 2 µM
- O=C(O)c1cccc(Nc2ccc(CCc3ccc(Cl)c(Cl)c3)cc2)c1 — 33-fold higher, 10 µM
- O=C(O)c1ccccc1Nc1ccc(CCCc2cccc(Cl)c2)cc1 — 10-fold higher, 3 µM
- COC(=O)c1ccc(Nc2ccc(CCc3ccc(Cl)c(Cl)c3)cc2)cc1 — higher, > 100 µM
- Cc1ccc(Nc2ccc(CCCc3ccc(Cl)c(Cl)c3)cc2)c(C(=O)O)c1 — higher, > 100 µM
- O=C(O)c1ccccc1Nc1ccc(CCc2ccc(Cl)c(Cl)c2)cc1 — 6.7-fold higher, 2 µM

system: not listed separately; assay: Inhibition of amyloid beta (1 to 40) aggregation assessed as appearance of smaller fragmented amyloid beta species at 50 uM by atomic force microscopy study

For `O=C(O)c1ccccc1Nc1ccc(CCc2ccc(Cl)c(Cl)c2)cc1`, the Activity was “Active”.
